Test [1] has as its target T1, Urotensin-2 receptor (Rattus norvegicus, UniProt P49684).
T1 sequence (P49684 whole entry): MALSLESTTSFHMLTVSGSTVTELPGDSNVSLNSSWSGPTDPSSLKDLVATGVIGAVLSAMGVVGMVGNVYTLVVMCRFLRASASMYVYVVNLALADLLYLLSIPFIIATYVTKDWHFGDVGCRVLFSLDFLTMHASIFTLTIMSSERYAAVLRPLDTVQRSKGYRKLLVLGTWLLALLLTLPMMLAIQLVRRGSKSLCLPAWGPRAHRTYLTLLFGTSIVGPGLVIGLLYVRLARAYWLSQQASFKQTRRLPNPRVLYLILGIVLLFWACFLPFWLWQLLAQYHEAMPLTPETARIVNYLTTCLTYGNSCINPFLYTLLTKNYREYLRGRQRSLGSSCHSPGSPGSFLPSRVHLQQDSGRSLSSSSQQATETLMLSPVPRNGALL
Description: Modulation of urotensin-2 receptor in Sprague-Dawley rat thoracic aortic ring assessed as urotensin-2 related peptide pEC50 for induction of aortic ring contraction at 10 uM preincubated for 15 mins followed by urotensin-2 related peptide addition (Rvb = 7.89 +/- 0.08 no unit).

For test [2], the target named is T1, Urotensin-2 receptor. Nature of the test: Modulation of urotensin-2 receptor in Sprague-Dawley rat thoracic aortic ring assessed as human urotensin-2 EC50 for induction of aortic ring contraction at 10 uM preincubated for 15 mins followed by human urotensin-2 addition (Rvb = 1.9 nM). In short, it runs like this:
(§1)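 Thoracic aortic rings from adult male Sprague-Dawley rats (250–300 g, killed by CO2). Rings were exposed to test compound for 15 min, then cumulative hUII concentration-response curves were run (10-10–3.10-6 M). Contraction is expressed as % of the 40 mM KCl response, with KCl given at the start and end. EC50/pEC50/Emax come from a variable-slope sigmoidal fit. At least triplicate.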

For test [3], the target named is T1, Urotensin-2 receptor. Nature of the test: Modulation of urotensin-2 receptor in Sprague-Dawley rat thoracic aortic ring assessed as urotensin-2 related peptide EC50 for induction of aortic ring contraction at 10 uM preincubated for 15 mins followed by urotensin-2 related peptide addition (Rvb = 13 nM).
For test [4], the target named is T1, Urotensin-2 receptor. Description: Modulation of urotensin-2 receptor in Sprague-Dawley rat thoracic aortic ring assessed as human urotensin-2 pEC50 for induction of aortic ring contraction at 10 uM preincubated for 15 mins followed by human urotensin-2 addition (Rvb = 8.71 +/- 0.08 no unit). In short, it runs like this:
as §1

Test [5] addresses T1, Urotensin-2 receptor. Nature of the test: Modulation of urotensin-2 receptor in Sprague-Dawley rat thoracic aortic ring assessed as urotensin-2 related peptide pEC50 for induction of aortic ring contraction at 14 uM preincubated for 15 mins followed by urotensin-2 related peptide addition (Rvb = 7.89 +/- 0.08 no unit).
In test [6] the target is T1, Urotensin-2 receptor. Description: Modulation of urotensin-2 receptor in Sprague-Dawley rat thoracic aortic ring assessed as human urotensin-2 EC50 for induction of aortic ring contraction at 4 uM preincubated for 15 mins followed by human urotensin-2 addition (Rvb = 1.9 nM).
Test [7] addresses T1, Urotensin-2 receptor. Nature of the test: Modulation of urotensin-2 receptor in Sprague-Dawley rat thoracic aortic ring assessed as human urotensin-2 EC50 for induction of aortic ring contraction at 1 uM preincubated for 15 mins followed by human urotensin-2 addition (Rvb = 1.9 nM).
Test [8] concerns the target T1, Urotensin-2 receptor. Nature of the test: Modulation of urotensin-2 receptor in Sprague-Dawley rat thoracic aortic ring assessed as human urotensin-2 pEC50 for induction of aortic ring contraction at 4 uM preincubated for 15 mins followed by human urotensin-2 addition (Rvb = 8.71 +/- 0.08 no unit).
The target in test [9] is T1, Urotensin-2 receptor. Nature of the test: Modulation of urotensin-2 receptor in Sprague-Dawley rat thoracic aortic ring assessed as human urotensin-2 pEC50 for induction of aortic ring contraction at 1 uM preincubated for 15 mins followed by human urotensin-2 addition (Rvb = 8.71 +/- 0.08 no unit).
For test [10], the target named is T1, Urotensin-2 receptor. Description: Modulation of urotensin-2 receptor in Sprague-Dawley rat thoracic aortic ring assessed as urotensin-2 related peptide EC50 for induction of aortic ring contraction at 14 uM preincubated for 15 mins followed by urotensin-2 related peptide addition (Rvb = 13 nM).
Test [11] is described as follows: Modulation of urotensin-2 receptor in Sprague-Dawley rat thoracic aortic ring assessed as human urotensin-2 EC50 for induction of aortic ring contraction at 15 uM preincubated for 15 mins followed by human urotensin-2 addition (Rvb = 1.9 nM).
Test [12] in a line: Modulation of urotensin-2 receptor in Sprague-Dawley rat thoracic aortic ring assessed as human urotensin-2 pEC50 for induction of aortic ring contraction at 15 uM preincubated for 15 mins followed by human urotensin-2 addition (Rvb = 8.71 +/- 0.08 no unit).
Test [13] in a line: Modulation of urotensin-2 receptor in Sprague-Dawley rat thoracic aortic ring assessed as urotensin-2 related peptide EC50 for induction of aortic ring contraction at 15 uM preincubated for 15 mins followed by urotensin-2 related peptide addition (Rvb = 13 nM).
The nature of test [14]: Modulation of urotensin-2 receptor in Sprague-Dawley rat thoracic aortic ring assessed as urotensin-2 related peptide pEC50 for induction of aortic ring contraction at 15 uM preincubated for 15 mins followed by urotensin-2 related peptide addition (Rvb = 7.89 +/- 0.08 no unit).
Test [15] in a line: Modulation of urotensin-2 receptor in Sprague-Dawley rat thoracic aortic ring assessed as human urotensin-2 EC50 for induction of aortic ring contraction at 8 uM preincubated for 15 mins followed by human urotensin-2 addition (Rvb = 1.9 nM).
Test [16] is described as follows: Modulation of urotensin-2 receptor in Sprague-Dawley rat thoracic aortic ring assessed as human urotensin-2 pEC50 for induction of aortic ring contraction at 8 uM preincubated for 15 mins followed by human urotensin-2 addition (Rvb = 8.71 +/- 0.08 no unit).
The nature of test [17]: Modulation of urotensin-2 receptor in Sprague-Dawley rat thoracic aortic ring assessed as urotensin-2 related peptide EC50 for induction of aortic ring contraction at 8 uM preincubated for 15 mins followed by urotensin-2 related peptide addition (Rvb = 13 nM).
A short description of test [18]: Modulation of urotensin-2 receptor in Sprague-Dawley rat thoracic aortic ring assessed as urotensin-2 related peptide pEC50 for induction of aortic ring contraction at 8 uM preincubated for 15 mins followed by urotensin-2 related peptide addition (Rvb = 7.89 +/- 0.08 no unit).
The target in test [19] is T1, Urotensin-2 receptor. Nature of the test: Modulation of urotensin-2 receptor in Sprague-Dawley rat thoracic aortic ring assessed as human urotensin-2 EC50 for induction of aortic ring contraction at 14 uM preincubated for 15 mins followed by human urotensin-2 addition (Rvb = 1.9 nM).
Test [20] deals with T1, Urotensin-2 receptor. Description: Modulation of urotensin-2 receptor in Sprague-Dawley rat thoracic aortic ring assessed as human urotensin-2 pEC50 for induction of aortic ring contraction at 14 uM preincubated for 15 mins followed by human urotensin-2 addition (Rvb = 8.71 +/- 0.08 no unit).
The target in test [21] is T1, Urotensin-2 receptor. Nature of the test: Modulation of urotensin-2 receptor in Sprague-Dawley rat thoracic aortic ring assessed as urotensin-2 related peptide pEC50 for induction of aortic ring contraction at 11 uM preincubated for 15 mins followed by urotensin-2 related peptide addition (Rvb = 7.89 +/- 0.08 no unit).
Test [22] has as its target T1, Urotensin-2 receptor. Description: Modulation of urotensin-2 receptor in Sprague-Dawley rat thoracic aortic ring assessed as human urotensin-2 EC50 for induction of aortic ring contraction at 11 uM preincubated for 15 mins followed by human urotensin-2 addition (Rvb = 1.9 nM).
For test [23], the target named is T1, Urotensin-2 receptor. Nature of the test: Modulation of urotensin-2 receptor in Sprague-Dawley rat thoracic aortic ring assessed as human urotensin-2 pEC50 for induction of aortic ring contraction at 11 uM preincubated for 15 mins followed by human urotensin-2 addition (Rvb = 8.71 +/- 0.08 no unit).
Test [24] deals with T1, Urotensin-2 receptor. Nature of the test: Modulation of urotensin-2 receptor in Sprague-Dawley rat thoracic aortic ring assessed as urotensin-2 related peptide EC50 for induction of aortic ring contraction at 11 uM preincubated for 15 mins followed by urotensin-2 related peptide addition (Rvb = 13 nM).

SMILES strings stand for the structures.

For 13 compounds, EC50 results are on record in BindingDB's records for doi:10.1021/acs.jmedchem.5b00162 (University of Montreal, 2015).

A word on the EC50: it is the concentration giving half of the maximal effect.

For `NCCC[C@@H]1N=C(c2ccc3ccccc3c2)c2[nH]c(C(=O)O)cc2N(CCc2ccc(O)cc2)C1=O`, the EC50 in test [1] is 6.8 nM; in [2], 9.5 nM; in test [3] it was 6.8 nM; in test [4] it was 9.3 nM.

For the compound `NCCCC[C@@H]1N[C@@H](c2ccc3ccccc3c2)c2[nH]c(C(=O)O)cc2N(CCc2ccc(O)cc2)C1=O`, the 50% effective concentration (EC50) in test [1] was 8.7 nM; in test [2] it was 1.5 nM; in test [3], 8.7 nM; in test [4], 1.5 nM.

Take `NCCC[C@@H]1N=C(c2ccc(-c3ccccc3)cc2)c2[nH]c(C(=O)O)cc2N(CCc2ccc(O)cc2)C1=O`: the EC50 was found to be 23 nM in test [1], 12 nM in test [2], 23 nM in test [3] and 12 nM in test [4].

Regarding `NCCCC[C@@H]1N[C@H](c2ccc(-c3ccccc3)cc2)c2[nH]c(C(=O)O)cc2N(CCc2ccc(O)cc2)C1=O`, the EC50 in [5] came out at 19 nM; in test [6], 3.5 nM; in test [7], 4.5 nM; in [8], 3.5 nM; in test [9] it was 4.5 nM; in [10], 19 nM.

For `NCCCC[C@@H]1N=C(c2ccc3ccccc3c2)c2[nH]c(C(=O)O)cc2N(CCc2ccc(O)cc2)C1=O`, the EC50 in test [1] is 21 nM; in test [2], 4 nM; in [3] it was 21 nM; in [4], 4.7 nM.

`NCCC[C@@H]1N=C(c2cccc3ccccc23)c2[nH]c(C(=O)O)cc2N(CCc2ccc(O)cc2)C1=O`: the EC50 in test [1] is 12 nM; in test [2] it was 2.7 nM; in [3] it was 12 nM; in test [4], 2.6 nM.

Take `NCCCC[C@@H]1N=C(c2ccc(-c3ccccc3)cc2)c2[nH]c(C(=O)O)cc2N(CCc2ccc(O)cc2)C1=O`: the EC50 is 6.6 nM in test [11], 6.5 nM in test [12], 12 nM in test [13] and 12 nM in test [14].

For the compound `NCCCC[C@@H]1N=C(c2cccc3ccccc23)c2[nH]c(C(=O)O)cc2N(CCc2ccc(O)cc2)C1=O`, the EC50 amounted to 7.8 nM in [15], 7.8 nM in test [16], 5.3 nM in test [17] and 5.4 nM in [18].

For `NCCCC[C@@H]1N[C@@H](c2ccc(-c3ccccc3)cc2)c2[nH]c(C(=O)O)cc2N(CCc2ccc(O)cc2)C1=O`, the EC50 in test [5] amounted to 10 nM; in test [19], 8.8 nM; in [20], 8.7 nM; in test [10], 10 nM.

`NCCC[C@@H]1N[C@@H](c2cccc3ccccc23)c2[nH]c(C(=O)O)cc2N(CCc2ccc(O)cc2)C1=O`: the EC50 in test [1] turned out to be 3.6 nM; in test [2] it was 4.8 nM; in test [3], 3.7 nM; in [4] it was 4.8 nM.

Consider `NCCC[C@@H]1N[C@H](c2cccc3ccccc23)c2[nH]c(C(=O)O)cc2N(CCc2ccc(O)cc2)C1=O`, for which the half-maximal effective concentration (EC50) in [1] was found to be 4.6 nM; in [2], 5.7 nM; in test [3] it was 4.5 nM; in test [4], 5.6 nM.

As for `NCCC[C@@H]1N[C@H](c2ccc(-c3ccccc3)cc2)c2[nH]c(C(=O)O)cc2N(CCc2ccc(O)cc2)C1=O`, the concentration for a half-maximal effect (EC50) was found to be 8.1 nM in test [21], 4.3 nM in [22], 4.3 nM in [23] and 8.1 nM in [24].

For the compound `NCCCC[C@@H]1N[C@H](c2ccc3ccccc3c2)c2[nH]c(C(=O)O)cc2N(CCc2ccc(O)cc2)C1=O`, the EC50 in [1] came out at 8.3 nM; in test [2], 5 nM; in [3], 8.2 nM; in [4], 4.9 nM.
